ChEMBL document CHEMBL4732146, “Nitric oxide-donating and reactive oxygen species-responsive prochelators based on 8-hydroxyquinoline as anticancer agents” (Eur J Med Chem, 2021)
pIC50: −log10 of the molar value. Calls of active or inactive are those of the source. The rule behind the calls is not given here.

What was measured:
[1] = tested on: PANC-1; test: Cytotoxicity against human PANC-1 cells assessed as reduction in cell viability measured after 48 hrs by MTT assay; type: functional, cell-based; conditions: PANC-1, 48 h
Method in brief: (§1)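 Cells seeded 6 × 10⁴ per well, cultured 24 h at 37 °C under 5% CO₂, then exposed to compound for 48 h, with or without 50 µM CuCl₂ or FeCl₃ co-incubation. MTT added for 4 h at 37 °C, formazan dissolved in DMSO, A490 read. IC50 reported as mean (SD), n = 3.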

[2] = tested on: SW1990; test: Cytotoxicity against human SW1990 cells assessed as reduction in cell viability measured after 48 hrs by MTT assay; type: functional, cell-based; conditions: SW1990, 48 h; method in brief: as §1
[3] = tested on: PANC-1; test: Cytotoxicity against human PANC-1 cells assessed as reduction in cell viability measured after 48 hrs in presence of CuCl2 by MTT assay; type: functional, cell-based; conditions: PANC-1, 48 h; method in brief: as §1
[4] = tested on: SW1990; test: Cytotoxicity against human SW1990 cells assessed as reduction in cell viability measured after 48 hrs in presence of CuCl2 by MTT assay; type: functional, cell-based; conditions: SW1990, 48 h; method in brief: as §1
[5] = tested on: PANC-1; test: Cytotoxicity against human PANC-1 cells assessed as reduction in cell viability measured after 48 hrs in presence of FeCl3 by MTT assay; type: functional, cell-based; conditions: PANC-1, 48 h; method in brief: as §1
[6] = tested on: SW1990; test: Cytotoxicity against human SW1990 cells assessed as reduction in cell viability measured after 48 hrs in presence of FeCl3 by MTT assay; type: functional, cell-based; conditions: SW1990, 48 h; method in brief: as §1
[7] = Cytotoxicity against human H6C7 cells assessed as reduction in cell viability measured after 48 hrs by MTT assay; type: cell-based; conditions: H6C7, 48 h; method in brief: as §1
[8] = Cytotoxicity against human RWPE2 cells assessed as reduction in cell viability measured after 48 hrs by MTT assay; type: cell-based; conditions: RWPE2, 48 h; method in brief: as §1
[9] = Stability of compound in pH 5 PBS buffer measured after 5 to 24 hrs by RP-HPLC analysis; type: physicochemical; conditions: time 5-24 hrs
Method in brief: (§2)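 Compound (1 µM) stirred at 37 °C either in PBS (pH 5.0, 7.4 or 10.0) containing 5% DMSO or in DMEM with 10% FBS. Aliquots were analysed by RP-HPLC (0.1% TFA water/methanol gradient, 256 nm) for remaining intact compound, up to 24 h.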

[10] = Stability of compound in pH 7.4 PBS buffer measured after 5 to 24 hrs by RP-HPLC analysis; type: physicochemical; conditions: time 5-24 hrs; method in brief: as §2
[11] = Stability of compound in pH 10 PBS buffer measured after 5 to 24 hrs by RP-HPLC analysis; type: physicochemical; conditions: time 5-24 hrs; method in brief: as §2
[12] = Stability of compound in DMEM with 10% fetal bovine serum measured after 5 to 24 hrs by RP-HPLC analysis; type: cell-free; conditions: time 5-24 hrs; method in brief: as §2
[13] = Metal chelating activity assessed as compound-Cu2+ complex formation measured after 40 mins by calcein dye based fluorescence assay; conditions: dose 10-50 µM
Method in brief: (§3)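 Calcein (10 µM) in 50 mM HEPES was quenched by 10 µM CuCl₂ (or FeCl₃ for the Fe³⁺ arm). Chelator was added from DMSO stock to a final 10 or 50 µM and incubated 40 min at room temperature. Recovery rate was calculated from fluorescence (λex 485 / λem 520 nm); n = 3.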

[14] = Metal chelating activity assessed as compound-Fe3+ complex formation measured after 40 mins by calcein dye based fluorescence assay; conditions: dose 10-50 µM; method in brief: as §3
[15] = tested on: PANC-1; test: Cytotoxicity against human PANC-1 cells assessed as reduction in cell viability at 20 uM measured after 48 hrs by MTT assay relative to control; type: functional
Method in brief: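 MTT assay with 48 h compound exposure at 10 or 20 µM. Cells seeded 6 × 10⁴ per well and grown 24 h beforehand. MTT 4 h, DMSO solubilisation, A490 read. Percent cell death given as mean ± SD, n = 3.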

[16] = tested on: A549; test: Cytotoxicity against human A549 cells assessed as reduction in cell viability measured after 48 hrs by MTT assay; type: functional, cell-based; conditions: A549, 48 h
[17] = tested on: HeLa; test: Cytotoxicity against human HeLa cells assessed as reduction in cell viability measured after 48 hrs by MTT assay; type: functional, cell-based
[18] = tested on: HepG2; test: Cytotoxicity against human HepG2 cells assessed as reduction in cell viability measured after 48 hrs by MTT assay; type: functional, cell-based; conditions: HepG2, 48 h; method in brief: as §1
[19] = tested on: MCF7; test: Cytotoxicity against human MCF7 cells assessed as reduction in cell viability measured after 48 hrs by MTT assay; type: functional, cell-based; conditions: MCF7, 48 h; method in brief: as §1
[20] = tested on: HCT-116; test: Cytotoxicity against human HCT-116 cells assessed as reduction in cell viability measured after 48 hrs by MTT assay; type: functional, cell-based; conditions: HCT-116, 48 h; method in brief: as §1
[21] = tested on: PC-3; test: Cytotoxicity against human PC-3 cells assessed as reduction in cell viability measured after 48 hrs by MTT assay; type: functional, cell-based; conditions: PC-3, 48 h; method in brief: as §1
[22] = tested on: A549; test: Cytotoxicity against human A549 cells assessed as reduction in cell viability measured after 48 hrs in presence of CuCl2 by MTT assay; type: functional, cell-based; conditions: A549, 48 h
[23] = tested on: HeLa; test: Cytotoxicity against human HeLa cells assessed as reduction in cell viability measured after 48 hrs in presence of CuCl2 by MTT assay; type: functional, cell-based
[24] = tested on: HepG2; test: Cytotoxicity against human HepG2 cells assessed as reduction in cell viability measured after 48 hrs in presence of CuCl2 by MTT assay; type: functional, cell-based; conditions: HepG2, 48 h; method in brief: as §1
[25] = tested on: MCF7; test: Cytotoxicity against human MCF7 cells assessed as reduction in cell viability measured after 48 hrs in presence of CuCl2 by MTT assay; type: functional, cell-based; conditions: MCF7, 48 h; method in brief: as §1
[26] = tested on: HCT-116; test: Cytotoxicity against human HCT-116 cells assessed as reduction in cell viability measured after 48 hrs in presence of CuCl2 by MTT assay; type: functional, cell-based; conditions: HCT-116, 48 h; method in brief: as §1
[27] = tested on: PC-3; test: Cytotoxicity against human PC-3 cells assessed as reduction in cell viability measured after 48 hrs in presence of CuCl2 by MTT assay; type: functional, cell-based; conditions: PC-3, 48 h; method in brief: as §1
[28] = tested on: A549; test: Cytotoxicity against human A549 cells assessed as reduction in cell viability measured after 48 hrs in presence of FeCl3 by MTT assay; type: functional, cell-based; conditions: A549, 48 h
[29] = tested on: HeLa; test: Cytotoxicity against human HeLa cells assessed as reduction in cell viability measured after 48 hrs in presence of FeCl3 by MTT assay; type: functional, cell-based
[30] = tested on: HepG2; test: Cytotoxicity against human HepG2 cells assessed as reduction in cell viability measured after 48 hrs in presence of FeCl3 by MTT assay; type: functional, cell-based; conditions: HepG2, 48 h; method in brief: as §1
[31] = tested on: MCF7; test: Cytotoxicity against human MCF7 cells assessed as reduction in cell viability measured after 48 hrs in presence of FeCl3 by MTT assay; type: functional, cell-based; conditions: MCF7, 48 h; method in brief: as §1
[32] = tested on: HCT-116; test: Cytotoxicity against human HCT-116 cells assessed as reduction in cell viability measured after 48 hrs in presence of FeCl3 by MTT assay; type: functional, cell-based; conditions: HCT-116, 48 h; method in brief: as §1
[33] = tested on: PC-3; test: Cytotoxicity against human PC-3 cells assessed as reduction in cell viability measured after 48 hrs in presence of FeCl3 by MTT assay; type: functional, cell-based; conditions: PC-3, 48 h; method in brief: as §1
[34] = tested on: SW1990; test: Induction of apoptosis in human SW1990 cells at 12 uM measured after 24 hrs by Annexin V-FITC/propidium iodide staining based flow cytometry; type: functional, cell-based
Method in brief: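 SW1990 cells seeded 5 × 10⁵ per well and grown 24 h, then treated 24 h at 8 or 12 µM. Optional 1 h pretreatment with 20 mM NAC or 50 µM carboxyl-PTIO before 12 µM treatment. Cells stained with annexin V-FITC 15 min and PI 5 min at room temperature in the dark, then analysed by flow cytometry. Mean ± SD, n = 3.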

[35] = tested on: SW1990; test: Antitumor activity against human SW1990 cells xenografted in Balb/c nude mouse assessed as tumor size at 20 mg/kg, iv administered every 3 days measured after 21 days (reference value: 1.23 +/- 0.25 cm3); type: functional; conditions: time 21 day
Method in brief: (§4)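 Male BALB/c nude mice, 3–5 weeks old, given 1 × 10⁷ SW1990 cells subcutaneously; when tumors reached about 65 mm³, randomised to groups of eight. Saline vehicle control, dosing intravenously every three days. Tumor size monitored every two days for three weeks; tumors dissected at sacrifice on day 21, volume = d² × D/2 (d smallest, D largest diameter). Mean ± SD.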

[36] = tested on: SW1990; test: Antitumor activity against human SW1990 cells xenografted in Balb/c nude mouse assessed as tumor growth inhibition at 20 mg/kg, iv administered every 3 days measured after 21 days relative to control; type: functional; conditions: 504 h, time 21 day, read-out: TGI; method in brief: as §4

Structure (SMILES): CC1(C)OB(c2ccc(COc3cccc4ccc(C(=O)NCCCOc5no[n+]([O-])c5S(=O)(=O)c5ccccc5)nc34)cc2)OC1(C)C
- pIC50 [1]: 4.77
- pIC50 [2]: 4.80
- pIC50 [3]: 5.31
- pIC50 [4]: 5.49
- pIC50 [5]: 4.60
- pIC50 [6]: 4.68
- pIC50 [7]: 4.39
- pIC50 [8]: 4.40
- Stabilty [9]: Stable
- Stabilty [10]: Stable
- Stabilty [11]: Stable
- Stability [12]: Stable

Structure (SMILES): CC1(C)OB(c2ccc(COc3cccc4ccc(C(=O)N5CCC(Oc6no[n+]([O-])c6S(=O)(=O)c6ccccc6)CC5)nc34)cc2)OC1(C)C
- pIC50 [1]: 4.88
- pIC50 [2]: 4.92
- pIC50 [3]: 5.46
- pIC50 [4]: 5.54
- pIC50 [5]: 4.42
- pIC50 [6]: 4.47
- pIC50 [7]: 4.47
- pIC50 [8]: 4.54
- Stabilty [9]: Stable
- Stabilty [10]: Stable
- Stabilty [11]: Stable
- Stability [12]: Stable

Structure (SMILES): Oc1cccc2cccnc12 [OXYQUINOLINE]
- Activity [13]: Dose-dependent effect
- Activity [14]: Dose-dependent effect
- Activity [15]: 48%
- pIC50 [16]: 4.51
- pIC50 [17]: < 4.30
- pIC50 [18]: < 4.30
- pIC50 [19]: < 4.30
- pIC50 [1]: 4.61
- pIC50 [20]: 4.68
- pIC50 [21]: 4.49
- pIC50 [2]: 4.49
- pIC50 [22]: 5.18
- pIC50 [23]: 4.45
- pIC50 [24]: 4.49
- pIC50 [25]: 4.68
- pIC50 [3]: 5.13
- pIC50 [26]: 5.14
- pIC50 [27]: 4.84
- pIC50 [4]: 4.99
- pIC50 [28]: 4.49
- pIC50 [29]: < 4.30
- pIC50 [30]: < 4.30
- pIC50 [31]: < 4.30
- pIC50 [5]: 4.52
- pIC50 [32]: 4.58
- pIC50 [33]: < 4.30
- pIC50 [6]: < 4.30
- pIC50 [7]: 4.70
- pIC50 [8]: 4.59
- Activity [34]: Active
- Activity [35]: 0.68 cm3
- inhibition in vivo at 20 mg/kg [36]: 44.7%
